Where a SMILES comes first, the peptide text is derived from it. [ ]: non-standard residue; d: D form. Sar = CNCC(=O)O
What was measured:
hPepT1 [1] = molecular target: T1, hPepT1 (Homo sapiens, UniProt P46059); conditions: cited from earlier work
T1 sequence (P46059 1-708): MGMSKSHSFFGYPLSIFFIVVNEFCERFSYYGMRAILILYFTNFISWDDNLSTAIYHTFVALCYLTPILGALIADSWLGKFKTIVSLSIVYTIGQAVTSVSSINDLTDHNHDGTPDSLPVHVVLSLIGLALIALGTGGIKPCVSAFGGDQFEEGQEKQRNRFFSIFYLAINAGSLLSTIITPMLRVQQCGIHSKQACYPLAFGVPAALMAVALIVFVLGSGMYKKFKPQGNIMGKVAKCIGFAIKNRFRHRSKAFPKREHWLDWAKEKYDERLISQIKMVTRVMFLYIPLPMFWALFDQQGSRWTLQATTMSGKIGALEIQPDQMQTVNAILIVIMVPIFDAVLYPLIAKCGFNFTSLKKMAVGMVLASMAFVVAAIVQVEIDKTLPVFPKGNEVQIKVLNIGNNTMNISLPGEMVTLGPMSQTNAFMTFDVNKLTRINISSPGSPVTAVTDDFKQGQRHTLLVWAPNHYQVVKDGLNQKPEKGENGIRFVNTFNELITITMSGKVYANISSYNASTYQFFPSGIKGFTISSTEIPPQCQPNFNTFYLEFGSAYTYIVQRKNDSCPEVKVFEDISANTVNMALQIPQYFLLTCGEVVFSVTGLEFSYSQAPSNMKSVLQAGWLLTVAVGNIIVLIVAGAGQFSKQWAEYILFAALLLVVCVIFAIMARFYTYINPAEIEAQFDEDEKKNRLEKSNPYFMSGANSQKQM

hPepT1 [2] = molecular target: T1, hPepT1; type: cell-based; conditions: hPepT1-expressing oocytes; for induction of inward current (in words): pH 6.0, voltage clamp −50 mV
How it was run: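 Stage V–VI X. laevis oocytes were collagenase-treated, defolliculated, held at 18 °C in modified Barth's medium with gentamicin, and injected with 50 ng hPepT1 cRNA, with water-injected controls. TEVC clamped at −50 mV under pH 7.5 buffer, then NaCl buffer pH 6.0 ± test compound to steady state, then washout. Induced current = steady-state difference, expressed relative to 1 mM or 250 µM glycylsarcosine currents.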

hPepT1 [3] = molecular target: T1, hPepT1; type: cell-based

Row | induction of inward current (in words) (hPepT1 [2]) | IC50 (hPepT1 [3]) [mM] | induced inward current (hPepT1 [2]; 1 mM, buffer pH 6.0, clamped at −50 mV) | Structure (SMILES) | identified as hPepT1 inhibitor (hPepT1 [1])
1 | induced significant inward currents | 3.9 | – | COC(=O)[C@H](Cc1ccccc1)NC(=O)[C@@H](N)CC(=O)O [aspartame] (H-Asp-Phe-OMe) | inhibitor
2 | – | – | 300–400 nA | CN(CC(=O)O)C(=O)CN [glycylsarcosine] (H-Gly-[Sar]-OH) | –
3 | induced significant inward currents | – | – | Nc1ccc(CC(=O)O)cc1 [4-amino PA, 4-amino phenyl acetic acid] | –

Source: article PMC5826771 (Molecular pharmaceutics, 2017)
